This excerpt belongs to a sample that is enriched for hits.
HCT116 bCat-KO: primary screen for growth suppressors in beta-catenin knockout HCT116 cells (colon tumor, human) | HCT116 beta-catenin knockout viability, CellTiter-Glo, 60 h; hits give low values | viability, % at 10 µM | 1.5% of 140,000 active;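 active means viability at or under a set limit, the compound median less 4 SD, cut at about 6% in these data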;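 further: 0% = Hyamine 1622 control at 20 µM and 100% = untreated cell control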
H69AR inhibit: proliferation blockers of H69AR lung cancer cells, primary screen, cell-based, human, 86K library; H69AR lung tumor viability, ATP luminescence, 72 h; hits give low values; viability, % at 10 µM; 6% of 85,000 active; AID 598, 2007;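 active means viability at or below 40%; inactive means viability above 40%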;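 further: multidrug resistant small cell line overexpressing MRP-1 efflux transporter; 100% = mean luminescence of untreated control wells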
HCT116 PTEN-null: growth suppression of PTEN-null HCT116, primary screen, cell-based, CellTiter-Glo; HCT116 PTEN-null viability, 60 h; hits give low values; viability, % at 10 µM; 1.2% of 140,000 active;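 active means viability at or below a set limit, 4 SD under the median of all tested compounds, cut at about 3.7% in these data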;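 further: PTEN knockout HCT116 line with beta catenin targeted HCT116 as companion control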
Phagocyt inh: inhibitors of macrophage phagocytosis, primary screen, imaging, J774A.1 cells, IgG beads; J774A.1 macrophage IgG-bead phagocytosis; inhibition, % at 5 µM; 0.07% of 110,000 active;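 active means inhibition above the mean of the plate negative controls plus 5 SD, cut at about 13% in these data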;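 further: phagocytic index as fraction of beads internalized from green versus red external bead signal; plate controls were DMSO negative control for no effect and cytochalasin-D positive control for full effect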
Fibroblast inh: antiproliferative effect on LL 47 fibroblasts – human, LL 47 cells, CellTiter-Glo luminescence, primary screen. AID 719, 2007. LL 47 human lung fibroblast viability, ATP luminescence; hits give low values. 1.1% of 85,000 active. viability, % at 10 µM;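 active means viability at or below 50% in the single dose screen; inactive means viability above 50%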;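 further: compound exposure lasted 72 h before the ATP readout; 100% = median luminescence of untreated cell-only wells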
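Material: human LL 47 lung fibroblast cells; quantity: 1,150 cells/well; medium: IMEM plus 15% FBS; doses: 0.1% DMSO in all compound wells; timing: overnight attachment after seeding, then 72 h compound exposure at 37 °C; detection: CellTiter-Glo luminescence; measure: % viability of median cell-only signal; controls: cell-only wells, no compound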
HUVEC inhibit: inhibitors of HUVEC proliferation, primary screen, cell-based, 384-well | CellTiter-Glo luminescence, 72 h; hits give low values | viability, % at 10 µM (by protocol) | 1.1% of 86,000 active | AID 648, 2007;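 active means viability at or below 30%; inactive means viability above 30%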;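 further: 100% = median luminescence of DMSO-only cell control wells on each plate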
Active calls of the source: *; / = no result given.

SMILES	HCT116 bCat-KO	H69AR inhibit	HCT116 PTEN-null	Phagocyt inh	Fibroblast inh	HUVEC inhibit
CCOC(=O)c1sc(NC(=O)CSc2nc(-c3ccco3)cc(C(F)(F)F)n2)c(C(=O)OC(C)C)c1C	/	91	/	/	95	106
CCCn1c(C(C)NC(=O)c2ccccc2)nc2ccccc21 (centres undefined)	91	/	89	/	/	/
O=C1CC(NCc2ccc3c(c2)OCO3)C(=O)N1CCc1ccccc1 (centres undefined)	95	94	93	-5	101	98
Cc1cc(C)c(OCC(=O)Nc2ccccc2N2CCOCC2)c(C)c1	32	78	33	-1	74	106
Cc1ccc(C(=O)NCCc2nnc(SCC(=O)Nc3nc(-c4ccccc4)cs3)n2C)cc1	1.0*	43	0.8*	/	58	75
Cc1cc(C(=O)CSc2n[nH]c(N)n2)c(C)n1-c1ccccc1	65	/	81	-1	/	/
CCS(=O)(=O)NCCc1cc2ccc(C)cc2[nH]c1=O	100	96	99	/	99	93
COc1cc(NS(=O)(=O)c2ccc(Br)cc2)c(OC)cc1NC(=O)c1ccco1	81	95	81	-2	96	85
Cc1cc(OCc2ccc(F)cc2)nc(-c2ccccc2O)n1	86	104	76	-1	91	100
Nc1c(Cl)ncnc1N/N=C/c1ccc2ccccc2n1	5.1*	/	3.0*	8	/	/
O=C(NCc1cccs1)c1nc2c(nnn2Cc2ccccc2Cl)c(=O)[nH]1	87	45	98	/	35*	24*
COc1ccc(N(C(=O)CCl)C(C(=O)NCCc2ccccc2)c2cccs2)cc1 (centres undefined)	1.6*	/	0.7*	3	/	/
O=C(CCS(=O)(=O)c1ccccc1)Nc1nc(-c2ccccn2)cs1	/	4.0*	/	/	56	70
COc1ccc(Cc2ccc(OC)c(N)c2)cc1N	84	29*	101	0	95	82
COCCNC(C)C(=O)Nc1ccc(Br)cc1 (centres undefined)	107	97	95	0	101	101
CCOC(=O)C1CCN(C(=O)Cn2cc(C(=O)C3CC3)c3ccccc32)CC1	89	40*	97	0	82	84
Fc1ccc(/C=N/n2c(-c3cccs3)n[nH]c2=S)cc1	83	/	90	0	/	/
Cc1cc(C2C(C#N)=C(N)Oc3n[nH]c(C)c32)c(C)s1 (centres undefined)	63	77	71	/	94	85
COc1ccc(C2=NOC3(CC(=O)N(c4ccc5ccccc5c4)C3=O)C2)c(OC)c1 (centres undefined)	88	/	93	-1	/	/
CCC(c1nnnn1C1CCCC1)N(Cc1cccs1)Cc1cc2cc(C)ccc2[nH]c1=O (centres undefined)	4.0*	4.2*	3.0*	-1	74	51
Cc1c(Br)c([N+](=O)[O-])nn1C(C)C(=O)Nc1ccc2c(c1)OCO2 (centres undefined)	78	/	75	-2	/	/
O=C1/C(=C/c2cccnc2)CCC/C1=C\c1cccnc1	1.9*	/	1.1*	-3	/	/
CN(C)S(=O)(=O)c1ccc2[nH]cc(/C=C/c3nc4ccccc4c(=O)n3-c3ccccc3)c2c1	45	37*	60	/	73	57
CC(=O)NC(c1cccs1)c1cc([N+](=O)[O-])c2cccnc2c1O (centres undefined)	5.6*	/	3.8*	-11	/	/
COc1cc(/C=C/C(=O)N2CCCc3ccccc32)cc(OC)c1OC	81	/	82	-3	/	/
SMILES	HCT116 bCat-KO	H69AR inhibit	HCT116 PTEN-null	Phagocyt inh	Fibroblast inh	HUVEC inhibit
CC12CCC(C(=O)NNc3ccc([N+](=O)[O-])cc3)(CC1=O)C2(C)C (centres undefined)	96	/	104	1	/	/
O=C(CCn1c(=O)[nH]c2ccsc2c1=O)Nc1ccc(F)c(F)c1	107	/	104	/	/	/
COc1cc(/C=N/NC(=S)Nc2cccc(Cl)c2C)ccc1OCC(=O)N1CC(C)OC(C)C1 (centres undefined)	64	/	53	0	/	/
O=C(Cn1c(=O)oc2cc(S(=O)(=O)N3CCCCCC3)ccc21)NC1CCCCC1	94	103	97	0	106	89
Cc1cc(Cl)ccc1OCCCC(N)=O	97	111	103	0	42*	86
O=C(CCCCCNC(=O)c1ccccc1)N/N=C/c1ccc(O)cc1O	91	/	95	-8	/	/
N#Cc1c(N)nc2c(c1-c1ccc3c(c1)OCO3)CCCCCC2	106	67	95	0	95	104
CCS(=O)(=O)N1Cc2ccccc2CC1C(=O)Nc1nnc(SCc2ccc(F)cc2)s1 (centres undefined)	72	/	76	-4	/	/
Cc1c(C)[n+](=O)c2c(n1[O-])CCCCC2	95	94	105	1	105	95
O=C(Nc1cccc2cccnc12)c1ccc(Br)o1	83	37*	87	-1	90	71
Cc1ccc(C(=O)c2coc3cc([N+](=O)[O-])c(O)c([N+](=O)[O-])c23)cc1	102	/	99	/	/	/
c1ccc(-c2nc3cc4ccccc4cc3[nH]2)nc1	40	16*	40	-1	52	55
c1ccc(CCN2CCN(c3ncnc4c3cnn4-c3ccccc3)CC2)cc1	86	34*	80	-1	98	60
Cc1[nH]nc2c1C(c1ccc(-c3ccccc3C#N)o1)C(C#N)=C(N)O2 (centres undefined)	68	1.6*	75	0	74	31
CCOC(=O)N1CCc2c(sc3c2C(=O)NC(c2ccc(-c4ccc(Cl)cc4)o2)N3)C1 (centres undefined)	/	30*	/	/	53	89
C=C(C)CNC(=S)N1CCNC(=O)C1CC(=O)OC (centres undefined)	97	/	101	/	/	/
Cc1ccc2c(c1)NC(=O)C(CC(=O)NCCCN1CCN(c3cc(Cl)ccc3C)CC1)O2 (centres undefined)	5.8*	49	7	0	67	2.9*
Cc1cc2c(cc1C)CSC(c1c(O)ccc3ccccc13)SC2	4.6*	1.6*	6	/	67	1.7*
COc1cc(S(=O)(=O)N2CCN(C(=O)c3ccccc3F)CC2)c(OC)cc1NC(C)=O	91	90	100	2	104	100
Clc1ccc(-c2ccc(/C=N/Nc3cc(N4CCOCC4)nc(N4CCOCC4)n3)o2)cc1	42	30*	39	/	74	13*
CCc1cccc(C)c1NC(=S)NCCc1c(C)[nH]c2ccc(C)cc12	3.5*	/	4	/	/	/
Cc1cccc(N2CCN(C(=O)Cn3sc4nc(C)cc(C)c4c3=O)CC2C)c1 (centres undefined)	1.6*	0.0*	1.4*	/	23*	68
Cc1ccccc1C1CC(c2ccccc2OC(F)F)Nc2ncnn21 (centres undefined)	97	0.6*	87	-1	94	98

Source: PubChem (several laboratories)
